Series [1] in a line: In vivo positive allosteric modulation of muscarinic M1 receptor in CD1 mouse assessed as increase in ACh-induced IP-1 levels in […] tissue at 10 mg/kg, sc measured after 2 hrs by HTRF assay relative to baseline. The format is functional. Put shortly: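 Given sc as a solution in 5/15/80 DMSO/Solutol/water. Striatal IP1 was read 2 h after dosing and expressed as fold increase over baseline. Compound levels were measured in striatal tissue at 2 h (N=5/dose). Each animal's fold increase was plotted against its unbound brain concentration.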
On the technique in general: TR-FRET usually uses a lanthanide donor and a delayed reading to cut background.

The nature of series [2]: Toxicity in male Beagle dog assessed as decrease in QTc interval at 3 mg/kg, po administered as single dose observed upto 9 hrs post last dose by telemetry. The format is organism-based, Canis lupus familiaris. To be noted: in vivo. Put shortly:
(§1)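 Crossover telemetry study in dogs at three oral doses (0.3, 1 and 3 mg/kg), N=4. Endpoints were blood pressure, maximum systolic left ventricular pressure, LV +dP/dt max, activity, heart rate, and RR, QT and QTc intervals, followed up to 9 h post dose.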

A short description of series [3]: Toxicity in male Beagle dog assessed as effect on heart rate at 3 mg/kg, po observed upto 9 hrs post last dose by telemetry. The format is organism-based, Canis lupus familiaris. To be noted: in vivo. Put shortly:
as §1

A short description of series [4]: Toxicity in dog assessed as emesis at 45 mg/kg, po using spray-dried dispersion formulation measured after 45 mins. To be noted: in vivo, 0.75 h. The series is classed as organism-based, Canis lupus familiaris. In short, it runs like this:
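Dogs received single escalating oral doses as a spray-dried dispersion (10% drug loading with HPMCAS-M). The dispersion was suspended in 0.5 wt% methylcellulose/0.5 wt% HPMCAS in 20 mM tris buffer, pH 7.4. One dog per sex per dose was used, and clinical signs were recorded.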

Series [5] in a line: fAUC (0 to 24 hrs) in dog at 5 mg/kg, po using spray-dried dispersion formulation. The series is classed as ADME, organism-based, Canis lupus familiaris. To be noted: in vivo.
A short description of series [6]: fAUC (0 to 24 hrs) in dog at 3 mg/kg, po using spray-dried dispersion formulation. The format is ADME, organism-based, Canis lupus familiaris. To be noted: in vivo.
Series [7] is described as follows: Toxicity in male rat assessed as increase in body weight at 10 mg/kg, po administered for 14 days. The format is organism-based. To be noted: in vivo, 336 h, time 14 day. In short, it runs like this: (§2)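 Two-week repeat-dose toxicity study in rats. Oral dosing in 0.5% methylcellulose at 3, 10, 30 (males)/15 (females) mg/kg, N=4/sex/dose. Food intake, body weight gain and histopathology were assessed.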

Series [8] can be described thus: Toxicity in female rat assessed as increase in food intake at 15 mg/kg, po administered for 14 days. The format is organism-based. To be noted: in vivo, 336 h, time 14 day. In short, it runs like this:
as §2

Series [9] in a line: fAUC (0 to 24 hrs) in rat at 3 mg/kg, po administered for 14 days. The series is classed as ADME, organism-based. To be noted: in vivo, 336 h, time 14 day. In short, it runs like this:
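2-week repeat oral dosing in rats, 0.5% methylcellulose formulation; N=4/sex/dose; doses 3, 10, 30 (males)/15 (females) mg/kg; unbound exposures reported per dose and sex.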

The nature of series [10]: Unbound plasma concentration in scopolamine-induced Wistar rat model at 0.1 mg/kg, po measured after 1 hr. The series is classed as ADME, organism-based. To be noted: in vivo.
Series [11] can be described thus: Unbound plasma concentration in CD-1 mouse at 3.2 mg/kg, sc measured after 2 hrs by LC-MS/MS analysis. To be noted: in vivo. The series is classed as ADME, organism-based.
Series [12] can be described thus: Unbound plasma concentration in CD-1 mouse at 1 mg/kg, sc measured after 2 hrs by LC-MS/MS analysis. The format is ADME, organism-based. To be noted: in vivo.
The target of series [13] is Muscarinic acetylcholine receptor M3 (Homo sapiens, UniProt P20309). Kind of series: Agonist activity at human recombinant muscarinic M3 receptor stably expressed in CHO cells assessed as increase in intracellular calcium level up to 10 uM incubated for 10 mins by Fluo-8AM dye based FLIPR TETRA method. The format is cell-based. On the technique in general: Calcium flux is commonly read through the fluorescence of an indicator in the cells.

Series [14] deals with T1, Muscarinic acetylcholine receptor M1 (Rattus norvegicus) (UniProt P08482).
T1 sequence (whole entry): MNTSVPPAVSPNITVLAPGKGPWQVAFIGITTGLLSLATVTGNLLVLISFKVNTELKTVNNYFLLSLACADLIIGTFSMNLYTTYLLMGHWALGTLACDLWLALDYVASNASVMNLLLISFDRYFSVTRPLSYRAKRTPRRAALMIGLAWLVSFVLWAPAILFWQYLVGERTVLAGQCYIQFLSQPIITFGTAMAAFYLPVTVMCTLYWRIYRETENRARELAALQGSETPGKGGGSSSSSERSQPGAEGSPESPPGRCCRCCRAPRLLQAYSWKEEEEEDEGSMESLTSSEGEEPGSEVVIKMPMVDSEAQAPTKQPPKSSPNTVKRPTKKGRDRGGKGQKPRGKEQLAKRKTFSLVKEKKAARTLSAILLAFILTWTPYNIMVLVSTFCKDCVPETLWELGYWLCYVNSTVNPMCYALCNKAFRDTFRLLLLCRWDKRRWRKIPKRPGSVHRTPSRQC
Put plainly: Agonist activity at muscarinic M1 receptor in Sprague-Dawley rat hippocampal slice assessed as increase in CA1 spiked rates by electrophysiological analysis. To be noted: filed as agonist.

A short description of series [15]: Half life in dog at 0.5 mg/kg, po or 0.1 mg/kg, iv. The series is classed as ADME, organism-based, Canis lupus familiaris. To be noted: in vivo.
The nature of series [16]: Ratio of AUC in dog brain to fAUC in dog plasma. The format is ADME, cell-free, Canis lupus familiaris. To be noted: in vivo.
Series [17] in a line: Oral bioavailability in rat at 0.5 mg/kg. The series is classed as ADME, organism-based. To be noted: in vivo.
Series [18] in a line: Ratio of fAUC in C57BL/6 mouse brain to plasma. The format is ADME, cell-free. To be noted: brain and plasma, read-out: Ratio AUC.
A short description of series [19]: Thermodynamic solubility of compound at pH 6.5. The format is physicochemical. To be noted: buffer, read-out: Therm_solubility.
Series [20] can be described thus: Toxicity in po dosed dog assessed as NOAEL using spray-dried dispersion formulation. The series is classed as organism-based, Canis lupus familiaris. To be noted: in vivo.
Series [21] can be described thus: Toxicity in male rat assessed as increase in body weight at 30 mg/kg, po administered for 14 days. To be noted: in vivo, 336 h.
A further series relates to Rattus norvegicus. Put plainly: Reversal of scopolamine-induced spatial learning in Wistar rat model at 0.32 mg/kg, po administered 15 min before training followed by 30 mins later administration with scopolamine measured after 24 hrs by Morris water maze test.

For orientation: half-life means how long it takes for the measured level to halve. The low end stands for fast loss, the high end for slow loss. By NOAEL is commonly meant the highest dose or exposure tested at which no adverse effect was seen.

Each structure is given as a SMILES string. Values after ≈ are worked out from the molar mass of the structure shown. Active and inactive are the calls of the source. No cut-off for these calls is given here.

Chain of Muscarinic acetylcholine receptor M3 (P20309 whole entry): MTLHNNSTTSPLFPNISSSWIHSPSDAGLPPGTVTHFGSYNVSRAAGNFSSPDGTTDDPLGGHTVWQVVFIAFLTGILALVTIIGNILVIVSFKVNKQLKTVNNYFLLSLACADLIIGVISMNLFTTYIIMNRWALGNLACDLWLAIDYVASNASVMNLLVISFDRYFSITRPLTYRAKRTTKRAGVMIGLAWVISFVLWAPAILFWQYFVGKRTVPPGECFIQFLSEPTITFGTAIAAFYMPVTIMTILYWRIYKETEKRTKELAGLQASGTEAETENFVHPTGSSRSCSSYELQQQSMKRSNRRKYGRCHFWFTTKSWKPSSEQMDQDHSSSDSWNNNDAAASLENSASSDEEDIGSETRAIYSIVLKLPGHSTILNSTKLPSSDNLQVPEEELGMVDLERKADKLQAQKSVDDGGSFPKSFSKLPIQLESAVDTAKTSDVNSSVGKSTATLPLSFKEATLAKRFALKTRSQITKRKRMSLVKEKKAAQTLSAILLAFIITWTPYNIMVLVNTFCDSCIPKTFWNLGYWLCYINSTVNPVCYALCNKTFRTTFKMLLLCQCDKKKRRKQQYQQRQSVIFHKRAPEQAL

As for `Cc1cnc(C(=O)N[C@H]2CCOC[C@@H]2O)cc1Cc1ccc(-c2cscn2)cc1`, the “fold change (FC)” value in series [1] was 42. Also, the Activity result in series [2] was “Toxic”; in series [3], 25 bpm; in series [4], “Toxic”; in [7], “Non-Toxic”; in [8] it was “Non-Toxic”; in series [13], “Not Active”. The results for the Activity result in series [14] and in series [21] were “Dose-dependent effect” and “Non-Toxic”, respectively. The fAUC is 5.861 µM·h in series [5], 5.242 µM·h in series [6] and 1.856 µM·h in series [9]. In addition, the entries for the “Cp(f)” value in series [10], in series [11] and in series [12] were 0.9 nM, 176 nM and 42.1 nM, respectively. For the same molecule, in [15], the half-life is 5.17 h. The “Ratio AUC” value in series [16] is on record as 0.6. Also, the bioavailability in [17] stood at 112%. Further, the Kp uu in series [18] came out at 0.34. Also, in series [19], the solubility thermodynamic stood at 2.7 µg/mL (≈ 6.59 µM). For the same molecule, in series [20], the NOAEL came out at 5 mg/kg. For the same molecule, the outcome in the series on Rattus norvegicus was Active.

For the origin of these results see ChEMBL document CHEMBL4715734, “Discovery of the Potent and Selective M1 PAM-Agonist N-[(3R,4S)-3-Hydroxytetrahydro-2H-pyran-4-yl]-5-methyl-4-[4-(1,3-thiazol-4-yl)benzyl]pyridine-2-carboxamide (PF-06767832): Evaluation of Efficacy and Cholinergic Side Effects” (J Med Chem, 2016).
